Data on 13 compounds can be found in PubChem BioAssay AID493196 (Broad Institute, 2011).

Assay [1] concerns HMLE_sh_eGFP viability, CellTiter-Glo luminescence, 72 h. The assay can be described thus: HMLE_sh_eGFP viability loss – cell-based, luminescence, dry powder, set 3, counter-screen for breast cancer stem cell project, dose response (AID 493196). The method in brief: (§1)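 Medium: serum-free CSC screening medium / System: HMLE_sh_eGFP counterscreen cell line / Technique: CellTiter-Glo luminescence / Control set: DMSO neutral, puromycin 160 µM positive / Times: ≥4 h attachment, ~70–74 h exposure, 37 °C, 5% CO2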

Assay in assay [2]: as above
The note with it: HMLE_sh_eGFP viability, CellTiter-Glo luminescence, 72 h; at 19.5 µM (top of the series). The method in brief: as §1

Inconclusive results are not listed. Active and inactive are the calls of the source.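 The calls were made as follows: active = every repeat test active, with falling signal and half-maximal dose at most ten times the top dose; inconclusive = repeat tests disagree, or a weak flat or poor fit; inactive = all tests inactive, including signal shifting the wrong way.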

`COC(=O)c1c(NC(=O)c2ccccc2)sc2c1CC(C)(C)OC2`: the AC50 – broadly, the concentration at which the activity in the assay is half-maximal – in assay [1] was 13.4 µM. Still for that read-out and setting: next, `CC(=O)c1cccc(NS(=O)(=O)c2cc(-c3cnc(C4CC4)o3)ccc2C)c1`: 2.67 µM; `CCCCCCc1cc2cc(S(=O)(=O)c3ccc(Cl)cc3)c(=O)oc2cc1O`: 0.965 µM.

With `CCN1C(=O)/C(=C\N2CCN(c3cccc(Cl)c3)CC2)SC1=S`, in assay [1], the AC50 is 11.8 µM. Still for that read-out and setting: next, `CN(c1ccccc1)S(=O)(=O)c1ccc(-c2ccccc2)cc1`: 14.4 µM. Same read-out and setting: next, `CC(C)(C)c1ccc2c(c1)OC(C(=O)NN=Cc1ccc[nH]1)CO2` (mixture of isomers): 19.6 µM. Same read-out and setting: next, `Nc1cc(Cl)ccc1Oc1ccc2ccccc2c1`: 9.73 µM; `Cc1onc(-c2ccccc2)c1C(=O)Nc1sc2c(c1C#N)CCC(C)C2` (stereo not drawn): 6.9 µM. `O=C1NC(=Nc2ccc(Cl)cc2)SC1Cc1cccc(Cl)c1Cl` (stereo not drawn): in assay [1], the AC50 is 14.5 µM.

Take `C/C(=N\NC(=O)c1cc(-c2cccc([N+](=O)[O-])c2)n[nH]1)c1ccccc1O`: the AC50 in assay [1] is 3.52 µM. The same measure, in the same setting: in the case of `Cc1ccc2nc(NC(=O)c3cccc(-c4cc5ccccc5oc4=O)c3)sc2c1` it was 1.85 µM. Turning to `O=C(c1ccccc1)c1coc2ccc(O)c(Br)c12`, in assay [2], the activity change, negative = cytotoxic was 1.2% (inactive). Regarding `O=C(Nc1ccccc1N1CCCC1)c1cccc(-c2cc3ccccc3oc2=O)c1`, the AC50 in assay [1] is 7.97 µM.
